In ChEMBL document CHEMBL1147736, “Trisubstituted acridines as G-quadruplex telomere targeting agents. Effects of extensions of the 3,6- and 9-side chains on quadruplex binding, telomerase activity, and cell proliferation” (J Med Chem, 2006):
Active and inactive are the calls of the source. The calls are words filed in the database; no cut-off is given here.

How the values were obtained:
[1] = system: Nucleic Acid; assay: Ratio of binding constant of compound binding to human quadruplex DNA over that of duplex DNA; format: nucleic-acid assay
Outline: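 Streptavidin-chip SPR (BIAcore 2000/3000) with biotinylated quadruplex or -AATT- duplex DNA loaded at 25 nM. Run in HEPES buffer pH 7.4 (0.20 M KCl, 3 mM EDTA, P20) at 25 °C. Steady-state RU from sensorgram plateaus, flow 10–30 µL/min, plotted against free compound concentration to fit binding constants. Value is the ratio of quadruplex to duplex constants.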

[2] = system: IMR-90; assay: Cytotoxicity in human IMR90 cells by SRB assay; format: functional, cell-based
[3] = system: MCF7; assay: Cytotoxicity in human MCF7 cells by SRB assay; format: functional, cell-based
[4] = target: Telomerase reverse transcriptase (Homo sapiens, UniProt O14746); assay: Inhibition of telomerase activity from human A2780 cells; format: functional, cell-based
Telomerase reverse transcriptase, sequence (O14746 whole entry): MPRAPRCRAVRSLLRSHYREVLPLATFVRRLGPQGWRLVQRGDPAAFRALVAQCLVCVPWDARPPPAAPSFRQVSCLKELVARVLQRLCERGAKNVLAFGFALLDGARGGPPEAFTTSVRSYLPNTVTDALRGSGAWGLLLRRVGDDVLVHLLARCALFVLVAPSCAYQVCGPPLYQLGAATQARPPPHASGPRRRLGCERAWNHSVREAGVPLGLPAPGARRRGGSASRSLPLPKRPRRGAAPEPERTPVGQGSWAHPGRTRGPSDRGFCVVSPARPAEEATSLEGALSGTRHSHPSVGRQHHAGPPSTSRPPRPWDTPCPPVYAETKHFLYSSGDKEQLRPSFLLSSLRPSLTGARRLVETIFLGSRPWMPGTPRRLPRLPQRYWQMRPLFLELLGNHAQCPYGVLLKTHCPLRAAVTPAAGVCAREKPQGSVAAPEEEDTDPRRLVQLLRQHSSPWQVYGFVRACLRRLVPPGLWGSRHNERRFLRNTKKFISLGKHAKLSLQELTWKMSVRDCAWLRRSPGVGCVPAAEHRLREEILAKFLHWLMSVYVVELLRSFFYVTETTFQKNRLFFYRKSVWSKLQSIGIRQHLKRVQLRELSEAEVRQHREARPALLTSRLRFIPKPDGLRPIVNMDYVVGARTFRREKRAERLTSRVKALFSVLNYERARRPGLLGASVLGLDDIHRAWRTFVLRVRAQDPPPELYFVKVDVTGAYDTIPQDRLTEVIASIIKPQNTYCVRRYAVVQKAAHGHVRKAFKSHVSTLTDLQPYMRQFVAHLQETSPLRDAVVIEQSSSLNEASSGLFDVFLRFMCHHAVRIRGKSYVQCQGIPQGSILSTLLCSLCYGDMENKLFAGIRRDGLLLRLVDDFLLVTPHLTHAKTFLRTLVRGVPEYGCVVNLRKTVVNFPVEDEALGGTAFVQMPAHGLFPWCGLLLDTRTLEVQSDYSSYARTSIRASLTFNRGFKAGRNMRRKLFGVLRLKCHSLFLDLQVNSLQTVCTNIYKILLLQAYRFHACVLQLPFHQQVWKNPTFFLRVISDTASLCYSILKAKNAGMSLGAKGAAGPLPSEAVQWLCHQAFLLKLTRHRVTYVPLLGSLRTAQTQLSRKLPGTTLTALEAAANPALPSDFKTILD
Outline: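 TRAP assay with A2780 protein extract, Bradford-quantified. ACX primer (1 µM) and Taq added, 33 PCR cycles. Products on 10% PAGE with SYBR Green I, quantified by gel scanning against a no-protein or heat-inactivated control. Result reported as telEC50.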

[5] = system: MCF7; assay: Increase in senescence in MCF7 cells by staining with SA-beta-Gal at 1 uM; format: functional, cell-based; conditions: Homo sapiens
Outline: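 MCF7 cells in DMEM, counted and reseeded on day 1, treated that day and re-dosed on day 4 each week, over 4 weeks. Weekly, 1 × 10⁵ cells seeded with compound for about 24 h, then fixed and stained with X-gal solution (citrate/phosphate pH 6.0, ferro/ferricyanide) overnight at 37 °C. Blue cells counted by light microscopy as percentage of total versus vehicle control.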

[6] = target: DNA polymerase I, thermostable (Thermus aquaticus) (UniProt P19821); assay: Inhibition of TAQ polymerase activity at 2 uM
DNA polymerase I, thermostable (Thermus aquaticus), sequence (P19821 whole entry): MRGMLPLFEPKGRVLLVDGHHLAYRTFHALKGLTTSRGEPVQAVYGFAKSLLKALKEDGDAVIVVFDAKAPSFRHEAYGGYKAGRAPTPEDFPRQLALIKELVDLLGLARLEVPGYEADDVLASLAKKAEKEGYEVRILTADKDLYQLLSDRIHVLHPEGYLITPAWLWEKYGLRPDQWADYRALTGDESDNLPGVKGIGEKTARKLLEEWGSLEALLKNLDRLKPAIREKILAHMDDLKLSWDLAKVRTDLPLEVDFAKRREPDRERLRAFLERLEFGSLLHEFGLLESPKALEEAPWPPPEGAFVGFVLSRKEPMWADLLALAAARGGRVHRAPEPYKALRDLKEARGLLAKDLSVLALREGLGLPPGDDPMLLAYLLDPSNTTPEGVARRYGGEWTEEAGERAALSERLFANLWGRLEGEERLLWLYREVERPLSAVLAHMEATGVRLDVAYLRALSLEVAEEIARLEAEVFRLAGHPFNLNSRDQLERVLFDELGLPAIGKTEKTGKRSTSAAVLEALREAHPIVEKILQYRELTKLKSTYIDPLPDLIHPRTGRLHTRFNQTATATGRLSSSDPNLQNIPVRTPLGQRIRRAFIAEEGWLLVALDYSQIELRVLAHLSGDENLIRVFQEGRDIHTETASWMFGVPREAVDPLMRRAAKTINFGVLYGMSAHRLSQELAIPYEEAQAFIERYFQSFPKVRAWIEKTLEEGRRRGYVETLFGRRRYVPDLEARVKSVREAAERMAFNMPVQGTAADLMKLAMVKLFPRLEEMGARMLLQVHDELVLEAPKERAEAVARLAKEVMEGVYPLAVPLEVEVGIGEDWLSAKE
Outline: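 PCR with TS forward primer, NT reverse primer (0.5 µM), TSNT template (200 pM), 1 mM MgCl₂, 20 µM dNTPs and 1.25 U Taq, plus compound. Run: 92 °C 2 min, then 33 cycles of 92/52/72 °C. 36 bp product resolved on 10% polyacrylamide gel, stained with SYBR Green I.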

| Ratio [1] | EC50 [4] | inhibition [6] | Structure (SMILES) | IC50 [2] | IC50 [3] | Activity [5] |
| --- | --- | --- | --- | --- | --- | --- |
| 1.6 | 0.255 µM | – | O=C(CCCCN1CCCC1)Nc1ccc2c(Nc3ccc(NC(=O)CCN4CCCC4)cc3)c3ccc(NC(=O)CCCCN4CCCC4)cc3nc2c1 | > 25 µM | > 25 µM | – |
| 72 | 0.146 µM | – | O=C(CCCCCN1CCCC1)Nc1ccc2c(Nc3ccc(NC(=O)CCN4CCCC4)cc3)c3ccc(NC(=O)CCCCCN4CCCC4)cc3nc2c1 | > 25 µM | > 25 µM | – |
| 48 | 0.099 µM | < 25% | CN(C)c1ccc(Nc2c3ccc(NC(=O)CCCN4CCCC4)cc3nc3cc(NC(=O)CCCN4CCCC4)ccc23)cc1 | > 25 µM | 8.75 µM | Active |
| 31 | – | < 25% | CN(C)c1ccc(Nc2c3ccc(NC(=O)CCN4CCCC4)cc3nc3cc(NC(=O)CCN4CCCC4)ccc23)cc1 | > 25 µM | – | – |
| 10.9 | 0.167 µM | – | O=C(CCN1CCCC1)Nc1ccc2c(Nc3ccc(NC(=O)CN4CCCC4)cc3)c3ccc(NC(=O)CCN4CCCC4)cc3nc2c1 | > 25 µM | > 25 µM | – |
| 12.8 | 0.117 µM | – | O=C(CCCN1CCCC1)Nc1ccc(Nc2c3ccc(NC(=O)CCN4CCCC4)cc3nc3cc(NC(=O)CCN4CCCC4)ccc23)cc1 | > 25 µM | > 25 µM | – |
| 4.5 | 1.93 µM | < 25% | CN(C)c1ccc(Nc2c3ccc(NC(=O)CCCCN4CCCC4)cc3nc3cc(NC(=O)CCCCN4CCCC4)ccc23)cc1 | > 25 µM | > 25 µM | – |
| 5.8 | 6.91 µM | < 25% | CN(C)c1ccc(Nc2c3ccc(NC(=O)CCCCCN4CCCC4)cc3nc3cc(NC(=O)CCCCCN4CCCC4)ccc23)cc1 | > 25 µM | > 25 µM | – |
| 29 | 0.067 µM | – | O=C(CCN1CCCC1)Nc1ccc(Nc2c3ccc(NC(=O)CCN4CCCC4)cc3nc3cc(NC(=O)CCN4CCCC4)ccc23)cc1 | > 25 µM | > 25 µM | – |
| – | > 20 µM | – | O=C(CCN1CCCC1)Nc1ccc(Nc2c3ccccc3nc3ccccc23)cc1 | – | – | – |
| 0.6 | 0.326 µM | – | O=C(CCCN1CCCC1)Nc1ccc2c(Nc3ccc(NC(=O)CCN4CCCC4)cc3)c3ccc(NC(=O)CCCN4CCCC4)cc3nc2c1 | > 25 µM | > 25 µM | – |
| 1.2 | 5.2 µM | – | O=C(CN1CCCC1)Nc1ccc2cc3ccc(NC(=O)CN4CCCC4)cc3nc2c1 | – | – | – |
